Laboratory results from paper PMC3240942 (Molecular cell, 2011).
Where no end group is shown, it is not given here.

How the values were obtained:
[1] = system: ESA-deacetylase core interaction; assay: Competition of the ESA-deacetylase core interaction; assay type: binding, mouse; conditions: competing GPDR-ESA peptide (Figure S2E) or 2 μg GST-LZ (N=5)
Procedure, shortened: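 Biotinylated ESA peptide (100 μl at 300 nmole/ml) bound to 1 ml streptavidin agarose for 1 hr at room temperature, washed with PBS, and resuspended in PBS/1% Triton X-100 with protease inhibitors. 30 μl beads incubated 2 hrs at room temperature with deacetylase core and competitor. Biotin-only beads as negative control. Bound core quantified by immunoblot, N=5, mean ± s.e.m.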

[2] = biological target: T1, Sirt1 (Mus musculus, UniProt Q923E4); assay: Sirt1 deacetylase activity in presence of GST-LZ; assay type: biochemical; conditions: compared to GST alone, Figure S3B
T1 sequence (Q923E4 1-737): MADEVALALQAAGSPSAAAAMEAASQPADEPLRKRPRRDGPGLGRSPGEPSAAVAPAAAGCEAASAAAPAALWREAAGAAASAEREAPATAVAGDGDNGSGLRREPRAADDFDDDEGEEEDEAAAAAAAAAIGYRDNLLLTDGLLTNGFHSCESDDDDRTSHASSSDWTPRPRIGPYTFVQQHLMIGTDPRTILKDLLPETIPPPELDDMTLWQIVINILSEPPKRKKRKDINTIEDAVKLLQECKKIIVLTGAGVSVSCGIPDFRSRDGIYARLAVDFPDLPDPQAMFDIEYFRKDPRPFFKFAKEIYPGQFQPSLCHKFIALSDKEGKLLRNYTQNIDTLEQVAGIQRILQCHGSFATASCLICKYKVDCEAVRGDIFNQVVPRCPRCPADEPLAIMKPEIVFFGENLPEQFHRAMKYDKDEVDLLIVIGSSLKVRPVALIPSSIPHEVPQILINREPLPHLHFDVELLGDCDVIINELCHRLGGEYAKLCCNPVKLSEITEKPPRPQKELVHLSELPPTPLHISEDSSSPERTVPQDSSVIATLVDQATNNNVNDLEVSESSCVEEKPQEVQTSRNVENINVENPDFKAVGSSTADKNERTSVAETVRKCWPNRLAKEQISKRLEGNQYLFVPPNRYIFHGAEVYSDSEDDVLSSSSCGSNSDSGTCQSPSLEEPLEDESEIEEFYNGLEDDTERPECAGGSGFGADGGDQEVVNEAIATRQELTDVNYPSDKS

[3] = system: deacetylase core; assay: GST pull-down of deacetylase core with GST-LZ or GST-ESA; assay type: binding, mouse; conditions: GST pull-down, GST-LZ vs GST-ESA
Procedure, shortened: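 His-tagged deacetylase core (a.a. 184-510) incubated with GST, GST-ESA or GST-LZ (DBC1 LZ, a.a. 243-264), 2 μg of each. Unbound protein washed off on micro-spin columns with PBS/1% Triton X-100/200 mM NaCl. Elution in SDS buffer with β-ME at 95 °C for 10 min; 4–12% gradient SDS-PAGE and Western blot for bound core and GST fusions.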

[4] = system: Lys 382 acetylated-p53 (Ac-p53); assay: Deacetylation of Lys 382 acetylated-p53 by recombinant WT/mutant Sirt1; assay type: biochemical, mouse Sirt1; conditions: recombinant Sirt1 2 μg, acetylated GST-p53 0.2 μg, 0.5 mM NAD+, pH 7.0, 37 °C; immunoblot
Procedure, shortened: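 Recombinant His-tagged WT or C-terminally truncated/point-mutant mouse Sirt1 (2 μg) incubated with acetylated GST-p53 (0.2 μg) and 0.5 mM NAD+ in 50 mM HEPES pH 7.0, 1 mM DTT, 10 mM MgCl2, 200 mM NaCl plus protease/phosphatase inhibitors. Reactions ran at 37 °C for indicated times and were stopped with SDS sample buffer. Read-out: immunoblot with acetyl-K382 p53 antibody; loading checked by Coomassie, Ponceau S or Western blot.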

[5] = system: [3H]Ac-histone H4; assay: [3H]Ac-histone H4 deacetylation, O-[3H]acetyl-ADP-ribose scintillation counting; assay type: biochemical; conditions: [3H]Ac-histone H4 substrate; N=4; "almost"
Procedure, shortened: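 WT or mutant recombinant Sirt1 (including ΔESA, G644P, D650R, G644P/D650R) was reacted with [3H]acetyl-histone H4. Activity was quantified by scintillation counting of released O-[3H]acetyl-ADP-ribose. N=4; mean ± s.e.m.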

[6] = biological target: T1, Sirt1; assay: Sirt1 deacetylase activity against Ac-p53, peptide added in trans; assay type: biochemical; conditions: Figure S2G
[7] = system: Sirt6; assay: Fluorometric Sirt6 deacetylase assay; assay type: biochemical; conditions: 150 μM peptide, CycLex SIRT6 fluorometric kit; N=4
Procedure, shortened: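 His-tagged Sirt6 was assayed with the CycLex SIRT6 fluorometric kit. Kit buffer was replaced by 50 mM HEPES pH 7.0, 1 mM DTT, 10 mM MgCl2, 200 mM NaCl plus protease/phosphatase inhibitors. WT or GPDR-mutant ESA peptide (150 μM) or no peptide was present. N=4; mean ± s.e.m.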

[8] = biological target: T1, Sirt1; assay: Lineweaver-Burk kinetics of Sirt1; assay type: biochemical; conditions: against both Ac-H4 and NAD+; Lineweaver-Burk plot
Procedure, shortened: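 His-Sirt1 (2 μg) was pre-incubated 5 min at room temperature in HEPES pH 7.0 buffer with mutant ESA peptide at 0, 60, 120 or 240 μM. Ac-K16 H4 fluorogenic dipeptide was varied at 500 μM NAD+, or NAD+ was varied at 100 μM substrate. Reactions ran 25 min at 37 °C and were stopped with nicotinamide developer; ex 355/em 460 nm, no-NAD+ blank subtracted. Triplicates. Kis/Kii came from a double-reciprocal noncompetitive model fit, Km from the same analysis, kcat from a Michaelis–Menten fit.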

[9] = system: deacetylase core; assay: Pull-down of deacetylase core with immobilized GPDR-ESA peptide; assay type: binding, mouse; conditions: streptavidin pull-down, Figure S2E top
Procedure, shortened: (§1)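 Biotinylated peptide (mutant ESA or acetyl-H4) was bound to streptavidin agarose for 1 h at room temperature, washed, and held in PBS/1% Triton X-100. Beads (30 μl) took 2 μg GST-fused or His-tagged protein for 2 h at room temperature. Beads were washed with PBS/1% Triton/200 mM NaCl and eluted in β-ME SDS buffer at 95 °C for 10 min. Blots ran on 4–12% SDS-PAGE; biotin-only beads were the control.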

[10] = biological target: T2, Sirt1 deacetylase core (Core, a.a. 184-510) (mouse, UniProt Q923E4 184-510); assay: pull-down
T2 sequence (looked up): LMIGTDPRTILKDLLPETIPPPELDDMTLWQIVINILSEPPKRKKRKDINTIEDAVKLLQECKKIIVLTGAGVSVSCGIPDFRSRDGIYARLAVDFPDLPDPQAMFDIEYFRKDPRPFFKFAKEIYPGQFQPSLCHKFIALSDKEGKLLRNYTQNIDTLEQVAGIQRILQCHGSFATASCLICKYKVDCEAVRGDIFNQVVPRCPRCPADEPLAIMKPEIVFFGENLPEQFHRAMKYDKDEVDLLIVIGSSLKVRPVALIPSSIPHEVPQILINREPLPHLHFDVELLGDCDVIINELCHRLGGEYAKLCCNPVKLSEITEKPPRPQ

[11] = system: native Ac-histone H3; assay: Deacetylation of native Ac-histone H3 by recombinant Sirt1; assay type: biochemical
[12] = system: p53; assay: Deacetylation of p53 in transfected H1299 cells; assay type: cell-based; conditions: co-transfected with p53
Procedure, shortened: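 H1299 cells were transiently co-transfected with a p53 vector and a WT or ΔESA Sirt1 vector; empty vector was the negative control. Acetylated p53 was detected by immunoblot with an acetyl-K382-specific antibody.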

[13] = system: p53 target genes p21, PUMA and Bim; assay: Expression of p53 target genes in H1299 cells; assay type: cell-based; conditions: co-expressed p53
Procedure, shortened: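 H1299 cells transiently co-transfected with a p53 expression vector and a WT or ΔESA Sirt1 expression vector; empty vector as control. Levels of the p53-activated genes p21, PUMA and Bim were then visualized.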

[14] = system: Flag-p65 (NF-κB); assay: Co-immunoprecipitation of Sirt1 with Flag-p65 in Hela cells; assay type: cell-based; conditions: V5-tagged Sirt1
Procedure, shortened: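 Transient co-transfection of HeLa cells with Flag-NF-κB p65 plus V5-tagged full-length or ΔESA Sirt1. p65 was pulled down with anti-Flag, and bound Sirt1 was detected by anti-V5 immunoblot alongside input levels.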

[15] = system: GST-Ac-p53; assay: Pull-down of Sirt1 / core fragments with GST-Ac-p53; assay type: binding; conditions: in vitro pull-down
Procedure, shortened: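 In vitro pull-downs with GST-Ac-p53 or GST alone as negative control. Recombinant Flag-tagged full-length or ΔESA (a.a. 631-655 deleted) Sirt1 pulled down with anti-Flag, bound GST-Ac-p53 detected by GST immunoblot, and Sirt1 shown by Coomassie. Alternatively, core (a.a. 184-510) or Core-ESA with GST-Ac-p53 (2 μg each) in GST pull-down, bound core detected by Sirt1 immunoblot.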

[16] = system: Ac-H3; assay: Interaction of Sirt1 with Ac-H3 purified from Hela cells; assay type: binding; conditions: Figure S3A
[17] = system: Ac-H4; assay: Interaction of Sirt1 with Ac-H4 purified from Hela cells; assay type: binding; conditions: Figure S3A
[18] = Pull-down of GST fusion proteins with immobilized GPDR-ESA peptide; assay type: binding; conditions: Figure S2F
Procedure, shortened: as §1

Molecule: GST-LZ: LZ domain of DBC1 (a.a. 243-264) fused to GST (LQRRYRSLLVPSDFLSVHLSWL; also: fused to GST, end not given here)
- inhibition of ESA-deacetylase core interaction [1]: prevented the ESA-deacetylase core interaction
- reduction of Sirt1 deacetylase activity [2]: significantly reduced Sirt1 deacetylase activity
- relative strength of interaction with deacetylase core [3]: stronger than the ESA-deacetylase core interaction

Molecule: GPDR: Sirt1 with a double mutation G644P and D650R
- deacetylase activity against Ac-p53 [4]: very little deacetylase activity
- fold reduction of Sirt1 activity [5]: ~10 fold

Molecule: GPDR-ESA peptide: ESA peptide containing a mutation of two residues, G644P and D650R (GPDR) (QYLFVPPNRYIFHPAEVYSRSEDDV; also: biotinylated, position not given here)
- inhibition of Sirt1 activity against Ac-p53 [6]: also inhibited Sirt1 activity against Ac-p53
- effect on Sirt6 activity [7]: had no effect on Sirt6 activity
- mode of inhibition [8]: noncompetitive inhibitor
- binding to deacetylase core [9]: also bound to the deacetylase core
- inhibition of ESA-deacetylase core interaction [1]: ESA-deacetylase core interaction was inhibited

B1: GST-ESA (ESA fused to GST) (domain or fragment, mouse, UniProt Q923E4 631-655, looked up)
chain: QYLFVPPNRYIFHGAEVYSDSEDDV
- binding result [10]: binds

B2: ΔESA Sirt1: Sirt1 with the 25 a.a. ESA region (a.a. 631-655) deleted (protein)
chain: MADEVALALQAAGSPSAAAAMEAASQPADEPLRKRPRRDGPGLGRSPGEPSAAVAPAAAGCEAASAAAPAALWREAAGAAASAEREAPATAVAGDGDNGSGLRREPRAADDFDDDEGEEEDEAAAAAAAAAIGYRDNLLLTDGLLTNGFHSCESDDDDRTSHASSSDWTPRPRIGPYTFVQQHLMIGTDPRTILKDLLPETIPPPELDDMTLWQIVINILSEPPKRKKRKDINTIEDAVKLLQECKKIIVLTGAGVSVSCGIPDFRSRDGIYARLAVDFPDLPDPQAMFDIEYFRKDPRPFFKFAKEIYPGQFQPSLCHKFIALSDKEGKLLRNYTQNIDTLEQVAGIQRILQCHGSFATASCLICKYKVDCEAVRGDIFNQVVPRCPRCPADEPLAIMKPEIVFFGENLPEQFHRAMKYDKDEVDLLIVIGSSLKVRPVALIPSSIPHEVPQILINREPLPHLHFDVELLGDCDVIINELCHRLGGEYAKLCCNPVKLSEITEKPPRPQKELVHLSELPPTPLHISEDSSSPERTVPQDSSVIATLVDQATNNNVNDLEVSESSCVEEKPQEVQTSRNVENINVENPDFKAVGSSTADKNERTSVAETVRKCWPNRLAKEQISKRLEGNLSSSSCGSNSDSGTCQSPSLEEPLEDESEIEEFYNGLEDDTERPECAGGSGFGADGGDQEVVNEAIATRQELTDVNYPSDKS
modifications: left off: V5, end not stated, kept
- deacetylase activity against Ac-p53 [4]: did not have any deacetylase activity
- deacetylase activity against native Ac-histone H3 [11]: did not have any deacetylase activity
- deacetylation of p53 in vivo [12]: WT Sirt1, but not ΔESA Sirt1, was able to deacetylate p53
- suppression of p53 target gene expression [13]: failed to suppress the expression of p53 target genes
- co-immunoprecipitation with Flag-p65 [14]: did so very poorly
- binding to GST-Ac-p53 [15]: bound poorly to GST-Ac-p53 compared to full-length Sirt1
- interaction with Ac-H3 [16]: significantly weakened the interaction
- interaction with Ac-H4 [17]: significantly weakened the interaction

B3: GST-Sirtuin domain: GST fused to Sirtuin domain (a.a. 236-490) (protein)
chain: EDAVKLLQECKKIIVLTGAGVSVSCGIPDFRSRDGIYARLAVDFPDLPDPQAMFDIEYFRKDPRPFFKFAKEIYPGQFQPSLCHKFIALSDKEGKLLRNYTQNIDTLEQVAGIQRILQCHGSFATASCLICKYKVDCEAVRGDIFNQVVPRCPRCPADEPLAIMKPEIVFFGENLPEQFHRAMKYDKDEVDLLIVIGSSLKVRPVALIPSSIPHEVPQILINREPLPHLHFDVELLGDCDVIINELCHRLGGEYA
modifications: left off: GST, end not stated, kept
- binding to immobilized GPDR-ESA peptide [18]: bound to the GPDR-ESA peptide
